Activity calls are given as the source filed them. No cut-off for these calls is given here.
Legend:
Bacteria [1] = test: Inhibition of bacterial AmpC beta-lactamase assessed as time reach to 90% inhibition in presence of preloaded MDH
Outline: (§1)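 AmpC activity with 70 μM CENTA, read at 405 nm for 150 s, in 50 mM KPi pH 7 at room temperature. For preloading, the aggregator was incubated 5 min with MDH before AmpC was added and incubated for varying times. % activity is relative to an aggregator-free rate control. T90 is the time to 10% activity.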

Bacteria [2] = test: Inhibition of bacterial AmpC beta-lactamase preincubated for 30 sec in presence of preloaded MDH relative to control; conditions: concentration not given here; outline: as §1
Bacteria [3] = test: Inhibition of bacterial AmpC beta-lactamase at 5 uM preincubated for 1 min followed by CENTA chromogenic substrate addition by spectrophotometric method relative to control
Outline: (§2)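 AmpC β-lactamase mixed with colloidal aggregator in 50 mM KPi pH 7 at room temperature, mixed by pipetting, incubated 30 s–15 min. Then 70 μM CENTA added and absorbance followed at 405 nm for 150 s. % activity is the initial rate relative to an aggregator-free control. T90 is the incubation time to reach 10% activity.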

[4] = target: T1, Malate dehydrogenase, mitochondrial (Homo sapiens) (UniProt P40926); test: Inhibition of malate dehydrogenase (unknown origin) assessed as time to reach 90% inhibition pretreated with 50 mM KPi for 15 mins followed by nicotinamide adenine dinucleotide addition measured every 150 sec by spectrophotometric method; conditions: dose 5.0 mM, in the assay text read “5 mM KPi” for “50 mM KPi”
T1 sequence (whole entry): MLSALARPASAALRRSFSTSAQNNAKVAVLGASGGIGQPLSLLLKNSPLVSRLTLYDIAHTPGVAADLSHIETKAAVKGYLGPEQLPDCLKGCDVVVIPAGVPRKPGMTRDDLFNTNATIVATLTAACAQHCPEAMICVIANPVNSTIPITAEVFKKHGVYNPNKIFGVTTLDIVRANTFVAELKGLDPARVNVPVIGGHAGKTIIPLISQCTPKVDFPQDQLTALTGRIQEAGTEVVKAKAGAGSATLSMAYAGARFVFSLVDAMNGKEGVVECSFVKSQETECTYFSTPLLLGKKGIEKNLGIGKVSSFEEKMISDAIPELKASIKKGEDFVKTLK
Outline: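 Porcine heart MDH mixed with colloidal aggregator in 50 mM KPi pH 7 at room temperature, incubated 30 s–15 min. Reaction started with 200 μM NADH and 200 μM oxaloacetic acid, followed at 340 nm for 150 s. Initial rate relative to an aggregator-free control gives % activity. T90 is the incubation time to 10% activity.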

Bacteria [5] = test: Inhibition of bacterial AmpC beta-lactamase at 10 uM using 2 nM of enzyme preincubated for 30 sec followed by CENTA chromogenic substrate addition by spectrophotometric assay relative to control; outline: as §2
Bacteria [6] = test: Inhibition of bacterial AmpC beta-lactamase at 10 uM of 10 nM of enzyme preincubated for 5 min followed by CENTA chromogenic substrate addition by spectrophotometric assay relative to control; design: scale not given: the % may be the effect or the level left; outline: as §2
Bacteria [7] = test: Inhibition of bacterial AmpC beta-lactamase preincubated for 30 sec in absence of preloaded MDH relative to control; conditions: concentration not given here; outline: as §1
[8] = target: T1, Malate dehydrogenase, mitochondrial (Homo sapiens); test: Inhibition of preloaded MDH (unknown origin) preincubated for 30 sec in presence of preloaded AmpC
Outline: (§3)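 Porcine heart MDH assay: 200 μM nicotinamide adenine dinucleotide plus 200 μM oxaloacetate, read at 340 nm for 150 s, in 50 mM KPi pH 7 at room temperature. For preloading, the aggregator was first incubated 5 min with AmpC, then MDH was added and incubated for varying times. % activity is relative to an aggregator-free control.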

Bacteria [9] = test: Inhibition of bacterial AmpC beta-lactamase at 5 uM preincubated for 2 mins followed by CENTA chromogenic substrate addition by spectrophotometric method relative to control; outline: as §2
Bacteria [10] = test: Inhibition of bacterial AmpC beta-lactamase assessed as time reach to 90% inhibition in absence of preloaded MDH; outline: as §1
Bacteria [11] = test: Inhibition of bacterial AmpC beta-lactamase at 5 uM preincubated for 5 min followed by CENTA chromogenic substrate addition by spectrophotometric method relative to control; outline: as §2
Bacteria [12] = test: Inhibition of bacterial AmpC beta-lactamase at 10 uM using 10 nM of enzyme preincubated for 30 sec followed by CENTA chromogenic substrate addition by spectrophotometric assay relative to control; outline: as §2
[13] = target: T1, Malate dehydrogenase, mitochondrial (Homo sapiens); test: Inhibition of preloaded MDH (unknown origin) preincubated for 30 sec in absence of preloaded AmpC; outline: as §3
Bacteria [14] = test: Inhibition of bacterial AmpC beta-lactamase at 10 uM using 2 nM of enzyme preincubated for 5 mins followed by CENTA chromogenic substrate addition by spectrophotometric assay relative to control; outline: as §2
Escherichia coli = test: Inhibition of Escherichia coli beta galactosidase using ortho-nitrophenyl-beta-galactoside as substrate
Outline: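 E. coli β-galactosidase (overproducer) mixed with colloidal aggregator in 50 mM KPi pH 7, incubated 30 s–15 min at room temperature; reaction started with 300 μM ortho-nitrophenyl-β-galactoside and followed at 320 nm for 150 s. Initial rate divided by that of an aggregator-free control gives % activity.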

- TIME (Bacteria [1]): 0.0833 h
- inhibition (Bacteria [2]): 45%
- inhibition (Bacteria [3]): 40%
- TIME [4]: > 0.25 h
- inhibition (Bacteria [5]): 67%
- Activity (Bacteria [6]): 20%
- inhibition (Bacteria [7]): 80%
- inhibition [8]: Active
- inhibition (Bacteria [9]): 80%
- TIME (Bacteria [10]): 0.0167 h
- inhibition (Bacteria [11]): 100%
- inhibition (Bacteria [12]): 40%
- inhibition [13]: Active
- inhibition (Bacteria [14]): 100%
- inhibition (Escherichia coli): Active
Structure (SMILES): CNC(=O)c1cc(Oc2ccc(NC(=O)Nc3ccc(Cl)c(C(F)(F)F)c3)cc2)ccn1
